Results published in ChEMBL document CHEMBL1641569, “Synthetic conjugates of genistein affecting proliferation and mitosis of cancer cells” (Bioorg Med Chem, 2011).
Blank lines part the entries; values can stand above or below the compound they belong to. Calls of active or inactive are those of the source. The rule behind the calls is not given here.

Legend:
[1] = system: HCT-116; assay: Cytotoxicity against human HCT116 cells after 72 hrs by MTT assay; assay type: functional, cell-based; conditions: HCT-116, 72 h
[2] = system: HCT-116; assay: Cell cycle arrest in human HCT116 cells assessed as accumulation at G2/M phase after 24 hrs by propidium iodide staining-based flow cytometry; assay type: functional
Procedure, shortened: (§1)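 Subconfluent cultures exposed continuously to compound; floating and trypsinized adherent cells pooled, PBS-washed, fixed in ice-cold 70% ethanol 30 min, RNase (100 µg/mL) treated, stained with propidium iodide, DNA content measured by flow cytometry to give G1, S, G2/M, apoptotic (sub-G1) and polyploid fractions. Experiments repeated at least twice.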

[3] = system: HCT-116; assay: Inhibition of mitosis in human HCT116 cells assessed as mitotic index at 20 uM after 24 hrs by fluorescence assay; assay type: functional
Procedure, shortened: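 Cells treated 24 h, collected as for cell cycle analysis, cytospun, fixed in cold methanol, stained with 3 µM DAPI; mitotic cells counted among 1000 cells under 40× objective. Mean ± SD from three independent experiments.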

[4] = system: HCT-116; assay: Inhibition of mitosis in human HCT116 cells assessed as appearance of normal bipolar spindle at 5 uM after 24 hrs by immunofluorescence assay; assay type: functional; parameters: scale not given: the % may be the effect or the level left
Procedure, shortened: (§2)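 Cells treated 24 h on chamber slides, fixed in ice-cold methanol, blocked with 1% goat serum, stained with mouse anti-β-tubulin (1:50) then FITC anti-mouse, DAPI counterstained; 100 mitotic cells per treatment scored at 100× oil for spindle type (normal bipolar, bipolar with lagging chromosomes, tri/multipolar, monopolar). Mean ± SD of two experiments.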

[5] = system: HCT-116; assay: Inhibition of mitosis in human HCT116 cells assessed as appearance of normal bipolar spindle at 10 uM after 24 hrs by immunofluorescence assay; assay type: functional; parameters: scale not given: the % may be the effect or the level left; procedure, shortened: as §2
[6] = system: HCT-116; assay: Inhibition of mitosis in human HCT116 cells assessed as appearance of normal bipolar spindle at 20 uM after 24 hrs by immunofluorescence assay; assay type: functional; parameters: scale not given: the % may be the effect or the level left; procedure, shortened: as §2
[7] = system: HCT-116; assay: Inhibition of mitosis in human HCT116 cells assessed as appearance of bipolar spindle with large mass of lagging chromosomes at spindle poles at 5 uM after 24 hrs by immunofluorescence assay; assay type: functional; parameters: scale not given: the % may be the effect or the level left; procedure, shortened: as §2
[8] = system: HCT-116; assay: Inhibition of mitosis in human HCT116 cells assessed as appearance of bipolar spindle with large mass of lagging chromosomes at spindle poles at 10 uM after 24 hrs by immunofluorescence assay; assay type: functional; parameters: scale not given: the % may be the effect or the level left; procedure, shortened: as §2
[9] = system: HCT-116; assay: Inhibition of mitosis in human HCT116 cells assessed as appearance of bipolar spindle with large mass of lagging chromosomes at spindle poles at 20 uM after 24 hrs by immunofluorescence assay; assay type: functional; parameters: scale not given: the % may be the effect or the level left; procedure, shortened: as §2
[10] = system: HCT-116; assay: Inhibition of mitosis in human HCT116 cells assessed as appearance of tripolar and multipolar spindle at 5 uM after 24 hrs by immunofluorescence assay; assay type: functional; parameters: scale not given: the % may be the effect or the level left; procedure, shortened: as §2
[11] = system: HCT-116; assay: Inhibition of mitosis in human HCT116 cells assessed as appearance of tripolar and multipolar spindle at 10 uM after 24 hrs by immunofluorescence assay; assay type: functional; parameters: scale not given: the % may be the effect or the level left; procedure, shortened: as §2
[12] = system: HCT-116; assay: Inhibition of mitosis in human HCT116 cells assessed as appearance of tripolar and multipolar spindle at 20 uM after 24 hrs by immunofluorescence assay; assay type: functional; parameters: scale not given: the % may be the effect or the level left; procedure, shortened: as §2
[13] = system: HCT-116; assay: Inhibition of mitosis in human HCT116 cells assessed as appearance of monopolar spindle at 5 uM after 24 hrs by immunofluorescence assay; assay type: functional; parameters: scale not given: the % may be the effect or the level left; procedure, shortened: as §2
[14] = system: HCT-116; assay: Inhibition of mitosis in human HCT116 cells assessed as appearance of monopolar spindle at 10 uM after 24 hrs by immunofluorescence assay; assay type: functional; parameters: scale not given: the % may be the effect or the level left; procedure, shortened: as §2
[15] = system: HCT-116; assay: Inhibition of mitosis in human HCT116 cells assessed as appearance of monopolar spindle at 20 uM after 24 hrs by immunofluorescence assay; assay type: functional; parameters: scale not given: the % may be the effect or the level left; procedure, shortened: as §2
[16] = Inhibition of tubulin polymerization after 1 hr
Procedure, shortened: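 Cell-free assay: >97% pure tubulin in G-PEM buffer (80 mM PIPES, 2 mM MgCl2, 0.5 mM EGTA, 1 mM GTP, pH 6.9) plus 5% glycerol, with vehicle, compound (10, 20, 50 µM) or 3 µM paclitaxel, in pre-warmed plate at 37 °C; absorbance at 340 nm read every minute for 1 h. Repeated twice.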

[17] = system: HCT-116; assay: Induction of apoptosis in human HCT116 cells assessed as appearance of hypodiploid nucleus at 5 to 20 uM after 48 hrs by flow cytometry; assay type: functional, cell-based; procedure, shortened: as §1
[18] = system: HCT-116; assay: Induction of apoptosis in human HCT116 cells assessed as appearance of tetraploid nucleus at 5 to 20 uM after 48 hrs by flow cytometry; assay type: functional, cell-based; procedure, shortened: as §1
[19] = system: HCT-116; assay: Induction of apoptosis in human HCT116 cells assessed as appearance of hypodiploid nucleus at 20 uM after 72 hrs by TUNEL assay; assay type: functional, cell-based
Procedure, shortened: (§3)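 Floating and trypsin-detached adherent cells pooled, cytospun, fixed and TUNEL-labelled; apoptotic index scored among 500 nuclei, three experiments. In parallel, DNA extracted (proteinase K/SDS overnight 56 °C, phenol/chloroform, RNase A) and run on 1.8% agarose/ethidium bromide gel in 0.5× TBE for laddering. Controls received 0.2% DMSO; 24, 48, 72 h treatments.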

[20] = system: HCT-116; assay: Induction of apoptosis in human HCT116 cells assessed as effect on apoptotic index at 20 uM after 72 hrs by DNA laddering assay; assay type: functional; procedure, shortened: as §3
[21] = system: HCT-116; assay: Cytotoxicity against human HCT116 cells harboring p53 protein after 72 hrs by MTT assay; assay type: functional, cell-based; conditions: HCT-116, 72 h
Procedure, shortened: (§4)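 Cells seeded at 2 × 10³ per well, 24 h later exposed continuously 72 h to varying concentrations; then 0.5 mg/mL MTT in phenol red-free DMEM 3 h at 37 °C, formazan dissolved in 2-propanol/HCl, OD 570 nm. Viability relative to DMSO vehicle; IC50 = concentration reducing viability by 50%; triplicate wells, at least three independent experiments, mean ± SD.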

[22] = system: HCT-116; assay: Cytotoxicity against p53-deficient human HCT116 cells after 72 hrs by MTT assay; assay type: functional, cell-based; conditions: HCT-116, 72 h; procedure, shortened: as §4
[23] = system: HCT-116; assay: Induction of apoptosis in p53-deficient human HCT116 cells assessed as effect on apoptotic index at 20 uM after 72 hrs by DNA laddering assay; assay type: functional; procedure, shortened: as §3
[24] = system: HCT-116; assay: Induction of apoptosis in human HCT116 cells harboring p53 protein assessed as effect on apoptotic index at 20 uM after 72 hrs by DNA laddering assay; assay type: functional; procedure, shortened: as §3
[25] = system: AGS; assay: Cell cycle arrest in human AGS cells assessed as accumulation at G2/M phase at 20 uM after 24 hrs by propidium iodide staining-based flow cytometry; assay type: functional; procedure, shortened: as §1
[26] = system: A549; assay: Cell cycle arrest in human A549 cells assessed as accumulation at G2/M phase at 20 uM after 24 hrs by propidium iodide staining-based flow cytometry; assay type: functional; procedure, shortened: as §1
[27] = system: DU-145; assay: Cell cycle arrest in human DU145 cells assessed as accumulation at G2/M phase at 20 uM after 24 hrs by propidium iodide staining-based flow cytometry; assay type: functional; procedure, shortened: as §1
[28] = system: SK-BR-3; assay: Cytotoxicity against human SKBR3 cells after 72 hrs by SRB assay; assay type: functional, cell-based; conditions: SK-BR-3, 72 h
Procedure, shortened: (§5)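 Cells plated at 2 × 10³ per well 24 h before continuous 72 h exposure to a concentration series; fixed with cold 50% TCA 1 h at 4 °C, stained with 0.4% sulforhodamine B in 1% acetic acid 30 min, bound dye extracted in 10 mM Tris base, OD 540 nm. Viability as % of DMSO control; IC50 = concentration reducing viability 50%; triplicates, ≥3 experiments.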

[29] = system: MCF7; assay: Cytotoxicity against human MCF7 cells after 72 hrs by SRB assay; assay type: functional, cell-based; conditions: MCF7, 72 h; procedure, shortened: as §5
[30] = system: HT-29; assay: Cytotoxicity against human HT-29 cells after 72 hrs by SRB assay; assay type: functional, cell-based; conditions: HT-29, 72 h; procedure, shortened: as §5
[31] = system: Caco-2; assay: Cytotoxicity against human Caco2 cells after 72 hrs by MTT assay; assay type: functional, cell-based; conditions: Caco-2, 72 h; procedure, shortened: as §4
[32] = system: LoVo; assay: Cytotoxicity against human LoVo cells after 72 hrs by MTT assay; assay type: functional, cell-based; procedure, shortened: as §4
[33] = system: T98G; assay: Cytotoxicity against human T98G cells after 72 hrs by SRB assay; assay type: functional, cell-based; procedure, shortened: as §5
[34] = system: DU-145; assay: Cytotoxicity against human DU145 cells after 72 hrs by MTT assay; assay type: functional, cell-based; conditions: DU-145, 72 h; procedure, shortened: as §4
[35] = system: LNCaP; assay: Cytotoxicity against human LNCAP cells after 72 hrs by SRB assay; assay type: functional, cell-based; procedure, shortened: as §5
[36] = system: PC-3; assay: Cytotoxicity against human PC3 cells after 72 hrs by MTT assay; assay type: functional, cell-based; conditions: PC-3, 72 h; procedure, shortened: as §4
[37] = system: A549; assay: Cytotoxicity against human A549 cells after 72 hrs by SRB assay; assay type: functional, cell-based; conditions: A549, 72 h; procedure, shortened: as §5
[38] = system: AGS; assay: Cytotoxicity against human AGS cells after 72 hrs by MTT assay; assay type: functional, cell-based; procedure, shortened: as §4
[39] = system: HCT-116; assay: Induction of senescence in human HCT116 cells assessed as beta galactosidase activity at 20 uM
[40] = system: HCT-116; assay: Cell cycle arrest in human HCT116 cells assessed as accumulation at G2/M phase at 5 to 20 uM after 24 hrs by propidium iodide staining-based flow cytometry; assay type: functional; procedure, shortened: as §1

Structure (SMILES): CCCO[C@H]1C=C[C@@H](OC(C)=O)[C@H](C)O1
IC50 [1]: 550 µM

Structure (SMILES): CC(=O)OC[C@H]1O[C@H](OCCCCCOc2cc(O)c3c(=O)c(-c4ccc(O)cc4)coc3c2)C=C[C@@H]1OC(C)=O
IC50 [1]: 8.45 µM
Activity [2]: Dose-dependent effect
Activity [3]: 5.2

inhibition [16]: Dose-dependent effect
Structure (SMILES): CC(=O)O[C@@H]1C=C[C@H](OCCCOc2cc(O)c3c(=O)c(-c4ccc(O)cc4)coc3c2)O[C@H]1C
IC50 [1]: 4.76 µM
Activity [2]: Dose-dependent effect
Activity [3]: 13.2
Activity [4]: 85%
Activity [5]: 44%
Activity [6]: 16%
Activity [7]: 14%
Activity [8]: 38%
Activity [9]: 40%
Activity [10]: 1%
Activity [11]: 15%
Activity [12]: 42%
Activity [13]: 0%
Activity [14]: 3%
Activity [15]: 2%
Activity [17]: Active
Activity [18]: Active
Activity [19]: Active
Activity [20]: 12%
IC50 [21]: 4.76 µM
IC50 [22]: 6.21 µM
Activity [23]: 15%
Activity [24]: 12%
Activity [25]: 39.7%
Activity [26]: 31.6%
Activity [27]: 46.1%
IC50 [28]: 28 µM
IC50 [29]: 8.88 µM
IC50 [30]: 36.1 µM
IC50 [31]: 23.3 µM
IC50 [32]: 9.85 µM
IC50 [33]: 16.7 µM
IC50 [34]: 14.5 µM
IC50 [35]: 18 µM
IC50 [36]: 10.7 µM
IC50 [37]: 14.7 µM
IC50 [38]: 3.05 µM
Activity [39]: 31%

Structure (SMILES): O=c1c(-c2ccc(O)cc2)coc2cc(OCCCCCO)cc(O)c12
IC50 [1]: 6.92 µM
Activity [40]: inactive
Activity [3]: 3

Structure (SMILES): O=c1c(-c2ccc(O)cc2)coc2cc(OCCCO)cc(O)c12
IC50 [1]: 23.9 µM

Structure (SMILES): CC(=O)O[C@@H]1C=C[C@H](OCCCCCOc2cc(O)c3c(=O)c(-c4ccc(O)cc4)coc3c2)O[C@H]1C
IC50 [1]: 8.08 µM
Activity [2]: Dose-dependent effect
Activity [3]: 3.5
